This passage reports cytotoxicity results from ChEMBL document CHEMBL4513216, “Probing the Open Global Health Chemical Diversity Library for Multistage-Active Starting Points for Next-Generation Antimalarials” (ACS Infect Dis, 2020).

This series is described as follows: Toxicity liver stage against HepG2, at 10uM. Format: cell-based. Further details: test concentration 10 uM, cell line HepG2-A16-CD81EGFP. Conditions: human, HepG2-A16-CD81EGFP cells; read-out: INHIBITION
An outline of the steps:
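Uninfected HepG2-A16-CD81EGFP cells, 3 × 10^3 per well, 1536-well, plated on prespotted compound at 10 μM final, parasite-free screening media added to match infected plates; puromycin 10 μM positive, DMSO 0.5% negative; run in parallel with 48 h PbLuc assay at 37 °C, 5% CO2; viability by CellTiter-Glo luminescence, normalized to controls.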
For `O=C(CC1CCCC1)NCCS(=O)(=O)N1CCN(c2ccccc2)CC1`, the cytotoxicity at 10 µM was -4.07%.

Regarding `CN(c1cccnn1)C1CCN(C(=O)c2n[nH]c3c2CCC3)CC1`, the cytotoxicity at 10 µM came to 6.96%.

For `O=C(CC1CCCC1)N1CCN2C[C@@H](CO)[C@H](c3ccccc3)[C@H]2C1`, the cytotoxicity at 10 µM is -4.73%.

For `COc1cccc(C(=O)NCC2CCN(C(=O)c3ccoc3)CC2)c1`, the cytotoxicity at 10 µM was 15.9%.

With `CCS(=O)(=O)CCNC(=O)c1cc2n(n1)CCCO2`, the cytotoxicity at 10 µM was -8.81%.

For the compound `CN(C)C(=O)NCc1nnc2n1CCN(Cc1ccsc1)C2`, the cytotoxicity at 10 µM amounted to 8.31%.

On to `COCCN1CCC2(COCc3c(C)nc(N(C)C)nc32)C1` (stereo not drawn), for which the cytotoxicity at 10 µM was -132%.

`Cc1cccc(CN2CC[C@@H]3[C@@H]2CCN3C(=O)c2cnoc2C)n1`: the cytotoxicity at 10 µM is -21.1%.

With `Cn1cc(Br)c(C(=O)NCCCn2cc(Br)cn2)n1`, the cytotoxicity at 10 µM is -6.4%.

`COc1c(CC2CC(C(=O)O)=NO2)c(Br)c2c(c1OC)OCO2` (stereo not drawn): the cytotoxicity at 10 µM amounted to 6.36%.

In the case of `OCc1n[nH]c(-c2ccc(F)cc2)n1`, the cytotoxicity at 10 µM is -4.64%.

As to `Cc1sc(C(=O)NC(C)C)cc1S(=O)(=O)N(C)C`, the cytotoxicity at 10 µM was -7.84%.

In the case of `CC(=O)N1CCC(c2nccnc2C)CC1`, the cytotoxicity at 10 µM was -2.82%.

Regarding `Cc1cncnc1C1CCN(CC(N)=O)CC1`, the cytotoxicity at 10 µM is -6.84%.

Consider `CC(C)CC(=O)N1CCC(c2nnc3n2CCCCC3)CC1`, for which the cytotoxicity at 10 µM is -28%.

Turning to `Cc1ccnc(C2CCCN2C(=O)CN(C)C)n1` (stereo not drawn), the cytotoxicity at 10 µM was -19.1%.

For the compound `Cc1cc2c(=O)n3c(nc2s1)CCN(C(=O)c1ccnn1C)CC3`, the cytotoxicity at 10 µM was -4.08%.

Turning to `CCc1nnc2n1CCN(C(=O)C1CCC(n3cccc3)CC1)C2` (stereo not drawn), the cytotoxicity at 10 µM was -1.5%.

Consider `O=C(COCC1CC1)Nc1cc(S(=O)(=O)NC2CC2)ccc1F`, for which the cytotoxicity at 10 µM was -7.63%.

Regarding `O=C(c1cnc(-c2ccccc2)nc1)N1CCOC2(CCCC2)C1`, the cytotoxicity at 10 µM is -1.39%.

For `Cc1noc(C)c1NC(=O)Cn1cc(Br)ccc1=O`, the cytotoxicity at 10 µM came out at 8.99%.

Take `CCN(Cc1ccc(C#N)cc1F)C(=O)C(C)(C)C`: the cytotoxicity at 10 µM was determined as 5.73%.

With `Cc1c(NC(=O)NC(C)CCO)cccc1OC1CCCC1` (stereo not drawn), the cytotoxicity at 10 µM is -7.18%.

Turning to `NC(=O)c1cn[nH]c1NC(=O)c1ccc2c(c1)OCO2`, the cytotoxicity at 10 µM amounted to 1.03%.

Turning to `O=C(COC1CCCC1)NCc1ccc(O)c(F)c1`, the cytotoxicity at 10 µM was -2.43%.

For `Cn1nc2c(cc1=O)CN(CCCOc1ccc(C#N)cc1)CC2`, the cytotoxicity at 10 µM stood at 22.9%.

Consider `CCc1nc2n(n1)CC(NCc1ccccc1OCC(=O)NC)CC2` (stereo not drawn), for which the cytotoxicity at 10 µM stood at 4.57%.

For the compound `Cc1noc(NCc2ccc(F)cc2F)n1`, the cytotoxicity at 10 µM was -4.49%.

For `COc1ccccc1CC1CCN(C(=O)CCN2CCOC2=O)CC1`, the cytotoxicity at 10 µM was 3.76%.

In the case of `CC(Cc1c(F)cccc1F)NC(=O)CN(CC(N)=O)C(C)C` (stereo not drawn), the cytotoxicity at 10 µM is -10.5%.

For `CN(C)CCSc1ccc(NC(=O)c2nccn3ccnc23)cc1`, the cytotoxicity at 10 µM was -6.25%.

As to `COCCN(Cc1ccc(F)cc1Cl)C(=O)c1c(C)noc1C`, the cytotoxicity at 10 µM is -1.82%.

As for `Cc1cc(NC(=O)CN2CCCC(Cn3cncn3)C2)no1` (stereo not drawn), the cytotoxicity at 10 µM was -0.749%.

Take `Cc1nc(C2(NCc3ccc(C#N)cc3F)CCCC2)no1`: the cytotoxicity at 10 µM worked out at 2.78%.

Regarding `CC(C)(O)CSCCNC(=O)c1ccc(F)cc1Cl`, the cytotoxicity at 10 µM was -10.9%.

`Clc1cncc(NCc2cccc(COC3CCOCC3)c2)n1`: the cytotoxicity at 10 µM was found to be 14.6%.

In the case of `O=C(c1ncoc1-c1ccco1)N(Cc1ccco1)CC1CCCO1` (stereo not drawn), the cytotoxicity at 10 µM was -2.05%.

For the compound `COc1ccc(CSc2nnc(N)n2C2CC2)cc1F`, the cytotoxicity at 10 µM came out at 5.11%.

With `CC(c1ccc(-n2cncn2)cc1)N(C)Cc1ccccn1` (stereo not drawn), the cytotoxicity at 10 µM turned out to be 8.86%.

In the case of `O=C(NCCOCC1CC1)Nc1ccc(F)cc1`, the cytotoxicity at 10 µM was 9.28%.

On to `CN(CC(=O)NC(C)(C#N)C1CC1)Cc1nnc(C2CC2)n1C` (stereo not drawn), for which the cytotoxicity at 10 µM was 7.32%.

As for `Cc1cccc(N2CCN(C(=O)CCc3ccsc3)C(C)C2)n1` (stereo not drawn), the cytotoxicity at 10 µM is 18.4%.

In the case of `CCOc1ccnc(N2CCN(C(=O)CCc3ccncc3)CC2)n1`, the cytotoxicity at 10 µM was -0.662%.

With `CCc1nc(CCNC(=O)NC2CC2)sc1C`, the cytotoxicity at 10 µM was -14.4%.

With `O=C(NC1(c2nnn(CCO)n2)CCCC1)c1ccccc1`, the cytotoxicity at 10 µM is 14.8%.

Regarding `c1coc(-c2noc(CN3CCC(c4ccn[nH]4)CC3)n2)c1`, the cytotoxicity at 10 µM is -8.19%.

As to `COc1ccnc(N2CCN(C(=O)c3csc(C4CC4)n3)CC2)n1`, the cytotoxicity at 10 µM worked out at 4.85%.

In the case of `COc1ccc(F)cc1C(C)NC(=O)c1nnc(C)s1` (stereo not drawn), the cytotoxicity at 10 µM was -0.213%.

On to `CN(C)S(=O)(=O)N1CCN(c2nccc(C(F)(F)F)n2)CC1`, for which the cytotoxicity at 10 µM was -7.04%.

As to `Cc1cc(C)n(CCCNC(=O)C(C)NC(=O)c2ccccc2Cl)n1` (stereo not drawn), the cytotoxicity at 10 µM is -0.136%.

For `COCC1CN(C(=O)c2ccco2)Cc2nccn2C1` (stereo not drawn), the cytotoxicity at 10 µM was -107%.

For `CN(C)CCO[C@H]1CN(C(=O)c2cscn2)[C@@H]2COC[C@H]12`, the cytotoxicity at 10 µM amounted to 1.43%.

On to `CN1C(=O)CC(c2cnn(C)c2)C12CCN(C(=O)C1CC=CC1)CC2` (stereo not drawn), for which the cytotoxicity at 10 µM is 5.84%.

As for `CC(C)NC(=O)N1CC(=O)c2sc(NC3CCCCC3)nc2C1`, the cytotoxicity at 10 µM is -7.91%.

Take `COc1cccc(CN(C)C(C)c2ccon2)c1OCCn1ccnc1` (stereo not drawn): the cytotoxicity at 10 µM was -5.17%.

With `O=C(c1csc2nc(-c3ccc(Cl)cc3)cn12)N1CCCC(CO)C1` (stereo not drawn), the cytotoxicity at 10 µM was determined as 2.2%.

With `COCCn1cnnc1CCn1ccnc1-c1ccccc1Cl`, the cytotoxicity at 10 µM is -8.25%.

With `O=C(NCc1c[nH]c(=O)[nH]c1=O)C1CCOc2ccccc2C1` (stereo not drawn), the cytotoxicity at 10 µM is -3.03%.

In the case of `O=C1CCC2(CCNCC2)CN1CCCNc1cccnc1`, the cytotoxicity at 10 µM is -6.46%.

As to `OCC(O)CN1CCc2onc(-c3ccc(C(F)(F)F)cc3)c2C1` (stereo not drawn), the cytotoxicity at 10 µM is -3.24%.

On to `Cc1nonc1C1CCCN1C(=O)c1cn2ccsc2n1` (stereo not drawn), for which the cytotoxicity at 10 µM is 9.59%.

Regarding `CN1CCN(C(=O)c2cccc(S(=O)(=O)NCC3(C)COC3)c2)CC1`, the cytotoxicity at 10 µM was -14.1%.

Turning to `Cc1cc(CNC(=O)c2cn(CCC3CCCCN3)nn2)on1` (stereo not drawn), the cytotoxicity at 10 µM was -7.19%.

For the compound `CCn1cnnc1CN(C)c1nccc(C2CCCC2)n1`, the cytotoxicity at 10 µM came to 0.998%.

As to `O=C(NCc1cnn2ccccc12)NC1CCCC1`, the cytotoxicity at 10 µM was -2.91%.

With `Cc1nn(C2CCCCC2)c2nc(C(C)(C)CN3CCOCC3)[nH]c12`, the cytotoxicity at 10 µM is -3.64%.

As to `O=C(CSc1ccncc1)N1CCC2(CC1)c1ccccc1CC2O` (stereo not drawn), the cytotoxicity at 10 µM was -2.36%.

For `CC1CCN(S(=O)(=O)N2CCCC(c3cccc(C(=O)O)c3)C2)CC1` (stereo not drawn), the cytotoxicity at 10 µM is -13.3%.

`Cc1cccc(N2CCC3(CCCN3Cc3c(C)nn(C)c3C)CC2)n1`: the cytotoxicity at 10 µM was -8.35%.

As to `O=C(O)c1cccc(C2CCCN(S(=O)(=O)N3CCOCC3)C2)c1` (stereo not drawn), the cytotoxicity at 10 µM came out at 9.45%.

Take `CCCn1nc(C)c(CNC(=O)C2COc3c(cccc3OC)C2)c1C` (stereo not drawn): the cytotoxicity at 10 µM was -11.8%.

Take `COc1nc(C)c(C(=O)N(C)Cc2nc(-c3ccccn3)no2)s1`: the cytotoxicity at 10 µM is -8.44%.

As to `Cc1cc(C[C@@H]2COC[C@@H]2NC(=O)CN2CCCN(C)CC2)on1`, the cytotoxicity at 10 µM was -15%.

For the compound `O=C(c1ccccc1-c1ccccc1)N1CCOC2(CNCCOC2)C1` (stereo not drawn), the cytotoxicity at 10 µM was -16.2%.

For the compound `O=C(CSCC1CC1)N1CCCC(c2nccn2Cc2ccncc2)C1` (stereo not drawn), the cytotoxicity at 10 µM was -13.3%.

`Cc1cc(C)n(CCC(=O)N2CCC(Nc3cccnn3)CC2)n1`: the cytotoxicity at 10 µM was -6.36%.

On to `COc1ccccc1CNC(=O)Cn1nc(-c2ccc(F)cc2)oc1=O`, for which the cytotoxicity at 10 µM is -10.8%.

As for `CS(=O)(=O)Cc1ccc(C(=O)NC2CCc3nccn3C2)o1` (stereo not drawn), the cytotoxicity at 10 µM is -8.77%.

Consider `O=C(CSc1ccc(F)cc1F)NS(=O)(=O)c1ccc2c(c1)OCCO2`, for which the cytotoxicity at 10 µM was -10.7%.

In the case of `Cc1cc(NC(=O)NCC(C)N2CCOCC2)n(C)n1` (stereo not drawn), the cytotoxicity at 10 µM is -18.3%.

With `O=C(c1ccn(-c2ccc(F)cc2)n1)N1CCCC(n2ccnc2)C1` (stereo not drawn), the cytotoxicity at 10 µM was -16.3%.

With `Cc1ccc(OCCC(=O)N2CCC(c3nncn3C)CC2)c(C)c1`, the cytotoxicity at 10 µM is -6.27%.

Turning to `COc1ccc(C)cc1C(=O)N1CCCC(n2cncn2)C1` (stereo not drawn), the cytotoxicity at 10 µM was -13.3%.

Take `Cc1cnn(CC2CCCN2C(=O)c2cn(C)c3ccccc23)c1` (stereo not drawn): the cytotoxicity at 10 µM is -2.12%.

With `CCc1ccsc1C(=O)N1CCCN(Cc2cscn2)CC1`, the cytotoxicity at 10 µM is -4.77%.

With `CS(=O)(=O)NC1CCCN(C(=O)c2cccnc2)C1` (stereo not drawn), the cytotoxicity at 10 µM is -3.75%.

For the compound `COCCOc1ccc(NC(=O)N2CCCC2c2cccs2)cn1` (stereo not drawn), the cytotoxicity at 10 µM was -3.17%.

As to `Cc1nc(C2CCCN2Cc2nnc(Cc3ccccc3)o2)no1` (stereo not drawn), the cytotoxicity at 10 µM is -5%.

With `COCC(c1cccc(C(F)(F)F)c1)N(C)C(=O)c1cc(C)n[nH]1` (stereo not drawn), the cytotoxicity at 10 µM is -14.1%.

On to `CN1CC2(CCN(Cc3cccnc3)CC2)c2cccc(F)c21`, for which the cytotoxicity at 10 µM is 10.7%.

Take `CC(C)OCCCN(Cc1ccncc1)Cc1cc(F)ccc1F`: the cytotoxicity at 10 µM is -29.2%.

For `OC(CN1CCN(Cc2cccc(F)c2)CC1)C1CC1` (stereo not drawn), the cytotoxicity at 10 µM is -2.45%.

As to `O=C(c1cnccn1)N1CCCC2(CCN(c3ccccn3)C2)C1` (stereo not drawn), the cytotoxicity at 10 µM worked out at 5.77%.

For the compound `Fc1cnc(N2CCCn3c(CN4CCOCC4)nnc3C2)nc1`, the cytotoxicity at 10 µM is -138%.

For `COCCN1C[C@@H]2CCCO[C@@H]2[C@H](NC(=O)c2cnccn2)C1`, the cytotoxicity at 10 µM is 0.766%.

Consider `Cc1csc(NC(=O)[C@@H]2C[C@H]3[C@H](CCN3c3ncccn3)O2)n1`, for which the cytotoxicity at 10 µM was -13.8%.

Consider `COc1cccc(C=CCCN2CCC(C(=O)N3CCCC3)CC2)c1`, for which the cytotoxicity at 10 µM came to 7.09%.

For `O=C(c1ccccn1)N1C[C@H]2CC[C@@H](C1)N(C(=O)CCc1ccsc1)C2`, the cytotoxicity at 10 µM is -12.7%.
